Only some compounds are listed: those with a hit (about 2% of all), similar ones and a draw of the others.
Insulin prom up – MIN6 insulin promoter up-regulation; 190,000 compounds, 0.3% hits; MIN6 insulin promoter-GFP reporter, high-content imaging; stronger effect = higher value; z-score at 5 µM; AID 1625;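 active means z-score above 3 at 5 µM with at least 500 cells counted in the well; inconclusive means wells under 500 cells, flagged as cytotoxic or low count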
Furin inhibitor – blocks human furin protease activity | P09958 | purified furin, fluorogenic substrate cleavage | inhibition, % at 20 µM or 30 µM | 220,000 compounds, 0.061% hits; in the data active means inhibition above about 25%
Target sequence (P09958 108-714 limits assumed): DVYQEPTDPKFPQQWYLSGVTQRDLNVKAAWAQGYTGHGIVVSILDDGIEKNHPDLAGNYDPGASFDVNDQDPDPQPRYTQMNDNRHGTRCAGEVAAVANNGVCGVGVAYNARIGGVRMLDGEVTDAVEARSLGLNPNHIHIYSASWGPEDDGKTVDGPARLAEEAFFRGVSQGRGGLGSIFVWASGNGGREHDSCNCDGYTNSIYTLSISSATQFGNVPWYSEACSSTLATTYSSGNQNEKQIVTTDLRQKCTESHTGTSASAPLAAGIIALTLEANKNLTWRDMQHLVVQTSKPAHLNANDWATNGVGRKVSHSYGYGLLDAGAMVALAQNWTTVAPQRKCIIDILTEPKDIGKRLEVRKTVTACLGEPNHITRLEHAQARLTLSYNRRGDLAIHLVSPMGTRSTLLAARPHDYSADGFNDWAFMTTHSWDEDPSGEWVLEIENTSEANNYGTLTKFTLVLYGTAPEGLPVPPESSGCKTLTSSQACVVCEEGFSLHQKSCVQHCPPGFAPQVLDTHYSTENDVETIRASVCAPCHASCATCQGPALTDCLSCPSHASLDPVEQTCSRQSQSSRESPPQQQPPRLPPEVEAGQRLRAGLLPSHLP
Autophagy mod – alters autophagy in cells. MEF GFP-LC3 puncta imaging; test concentration mostly 10 µM. calls only at 10 µM (by protocol). 190,000 compounds, 0.98% hits;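 active means percentage of spot-positive cells more than 3 SD above its plate mean, without a fluorescence outlier flag or 80% toxicity; inconclusive means no clear call, values can overlap the other calls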
Dynein transport – dynein cargo transport inhibition; 3617.4 mouse cells, GR-EGFP nuclear translocation imaging; test concentration mostly 20 µM; stimulated with dexamethasone, 1 µM; stronger effect = lower value; z-score, hits read low; 220,000 compounds, 0.47% hits; AID 1381;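 active means plate z-score of nuclear minus cytoplasmic receptor signal below a set negative limit, without overly bright fluorescence or cell loss, cut at about -3.5 in these data, passing the limit was not always enough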;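 further: z-score of nuclear minus cytoplasmic ring GR-EGFP intensity difference per well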
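Buffer or medium: tet-free, stripped-serum medium; reagent: dexamethasone at 1.0 µM final, 30 min; incubation: 48 h induction, 1 h compound, 30 min dex at 37 °C; measured by: formaldehyde fixation, Hoechst nuclear stain, 10x automated fluorescence imaging; read-out: nuclear-to-cytoplasmic GR-EGFP distribution per well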
HSV replic up – HSV replication enhancement; HSV replication augmentation in cells, fold increase; maximum fold increase; 220,000 compounds, 0.005% hits; AID 1956; in the data active means maximum fold increase above about 1.5; inconclusive means no clear call, values can overlap the other calls; tested in PC3 cells
Insulin prom inh – TRM-6 insulin promoter activity inhibition; AID 1273; 130,000 compounds, 0.9% hits; inhibition, % at 2 µM; TRM-6 cells (human fetal islet line), insulin promoter-eGFP reporter, imaging; reporter expression induced with tamoxifen;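 active means inhibition above the mean plus 3 SD, with well images judged a real hit on visual review, cut at about 60% in these data, passing the limit was not always enough; inconclusive means inhibition over the cutoff but images rejected on review; inactive means inhibition not above the cutoff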
Large screens that a line does not name were inactive.

O=C(N/N=C/c1ccc[nH]1)c1ccccc1[N+](=O)[O-]	none
CCCCC(=O)Nc1ccc(N2CCN(C(=O)CC)CC2)cc1	none (no result: Insulin prom up)
CC(=O)Nc1c(O)nc(SCC(=O)Nc2nnc(CC(C)C)s2)[nH]c1=O	Autophagy mod active (no result: Insulin prom up)
Cc1cc(C)cc(COn2ccnc2)c1	Insulin prom inh 67.9
CC[C@]1(O)CC2CN(CCc3c([nH]c4ccccc34)[C@@](C(=O)OC)(c3cc4c(cc3OC)N(C)[C@H]3[C@@](O)(C(N)=O)[C@H](O)[C@]5(CC)C=CCN6CC[C@]43[C@@H]65)C2)C1 (stereo not given in full)	none (no result: Insulin prom up, Furin inhibitor, Autophagy mod, Dynein transport, Insulin prom inh)
CCN1CCc2c(sc(NC(=S)NC(=O)c3ccc(Cl)cc3)c2C(N)=O)C1	HSV replic up inconclusive (no result: Insulin prom up, Autophagy mod, Insulin prom inh)
CC1Nc2nc(NC(=O)C(C)(C)C)[nH]c(=O)c2N(C)C1C (stereo not given)	none
Cc1ccccc1OCc1n(CC(=O)OC2CC(C)CCC2C(C)C)c2ccccc2[n+]1C (stereo not given)	Autophagy mod active
COc1ccc(CN(C)C2c3ccccc3-c3ccccc32)cc1	none
c1ccc2[nH]c(N3CCOCC3)nc2c1	Insulin prom inh 61
CC(C)(C)c1ccc(NC(=O)Cn2cnc3cc([N+](=O)[O-])ccc3c2=O)cc1	Autophagy mod active (no result: Insulin prom inh)
Cc1cc2ncn(S(=O)(=O)c3ccc(S(=O)(=O)N4CCOCC4)cc3)c2cc1C	none
CCc1nc(Nc2ccc3c(c2)OCO3)c2oc3ccccc3c2n1	Insulin prom inh 79 (no result: HSV replic up)
O=C(c1ccccc1)c1c[nH]c(C(=O)C(Cl)(Cl)Cl)c1	none (no result: Insulin prom inh)
CC1CCN(c2ccc(NC(=O)c3cccnc3)cc2)CC1	Furin inhibitor 25.3 (no result: Insulin prom up)
CCCn1c(SCC(=O)Nc2cccc(S(=O)(=O)N(C)C)c2)nc2ccccc2c1=O	none (no result: Autophagy mod, Insulin prom inh)
CCOc1ccccc1N1CC(O)=C(c2nc3ccccc3s2)C1=N	Autophagy mod active
N#CCCN(C(=O)COc1ccc(C#N)cc1)c1ccc(F)cc1	none (no result: Insulin prom inh)
O=C(NC(Cc1c[nH]c2ccccc12)C(=O)O)/C(=C/c1ccc2c(c1)OCO2)NC(=O)c1ccccc1 (stereo not given)	Insulin prom inh 73 (no result: Insulin prom up)
CN1CCN(c2ccc(C(=O)c3ccccc3)cc2[N+](=O)[O-])CC1	Insulin prom inh 66.7
CCOC(=O)Cn1c2ccc(OC)cc2c2nc3ccccc3nc21	Autophagy mod active
COc1ccc(CC(=O)NCc2n[nH]c(=S)n2-c2cccc(C)c2)cc1	Insulin prom inh 71
Brc1ccc([C@H]2CN3CCSC3=N2)cc1	none (no result: Insulin prom up, Furin inhibitor, Autophagy mod, Dynein transport, Insulin prom inh)
O=c1c2ccc([N+](=O)[O-])cc2ncn1CCOc1ccccc1	none (no result: Insulin prom inh)
O=c1cc(/C=C/c2c(F)cccc2Cl)[nH]c2ccccc12	none (no result: Insulin prom up, Insulin prom inh)
Cc1cc(-c2ccccc2)c2c3c(c(-c4ccccc4)n2n1)c(=O)n(C)c(=O)n3C	Autophagy mod active
CN(C(=O)CO/N=C/c1ccc(OC(F)F)cc1)C1CCS(=O)(=O)C1 (stereo not given)	none (no result: Insulin prom inh)
COc1ccc(-c2cc(CNS(=O)(=O)c3ccc(F)cc3)on2)cc1	none (no result: Insulin prom inh)
C/C(=N\N1CCN(c2ccccc2)CC1)c1ccncc1	none (no result: Insulin prom inh)
COc1cc2c(c(OC)c1O)C(=O)CO2	none (no result: Autophagy mod, Insulin prom inh)
O=C1CC(=O)CC(c2ccccc2)C1	none (no result: Insulin prom inh)
Cc1ccc(NCc2ccc(O)c3ncccc23)cc1C	Insulin prom inh 79
Cc1noc(NS(=O)(=O)c2ccc(NC(=O)Nc3ccc(Cl)c(Cl)c3)cc2)c1C	Insulin prom inh 75
O=C(NCC1CC1)C1(C(F)(F)F)CC(CCCO)CCCO1 (stereo not given)	none (no result: Insulin prom up, Furin inhibitor, Autophagy mod, Dynein transport, Insulin prom inh)
Cc1ccc(Nc2c(-c3cccnc3)nc3ccc(Br)cn23)cc1	Autophagy mod active (no result: Insulin prom inh)
Cc1ccc(C(=O)N2CCN(S(=O)(=O)c3ccccc3[N+](=O)[O-])CC2)o1	none (no result: Insulin prom inh)
COc1cc2c(cc1OC)C1=CC(=O)C(=O)N1C(C)(C)C2	Autophagy mod active, HSV replic up inconclusive (no result: Insulin prom up, Insulin prom inh)
O=C1c2ccccc2C(=O)N1CCCCN1CCN(CCCCN2C(=O)c3ccccc3C2=O)CC1	Furin inhibitor 25.8 (no result: Insulin prom up, HSV replic up)
CCOC(=O)/C(C#N)=C\c1ccc(OC)c(OC)c1	none
CCCc1cc(=O)c2c(O)ccc(OC)c2o1	none (no result: Autophagy mod, Insulin prom inh)
CCOc1cc(CNCC(C)C)c(Cl)cc1OCC(=O)Nc1ccccc1	none (no result: Insulin prom inh)
CCCCc1c(O)cc(C)[nH]c1=O	none (no result: Autophagy mod, Insulin prom inh)
Cc1ccc2c(c1)S/C(=C/c1ccc[n+](CCO)c1)N2C	none (no result: Insulin prom up)
COc1cc(OC)cc(C(=O)Nc2cccc(C(C)=O)c2)c1	Insulin prom up 3.53
C=CCOC(=O)C1=C(C)NC(SCC(=O)Nc2ccc(C)c(Cl)c2)=C(C#N)C1c1ccco1 (stereo not given)	Autophagy mod active, HSV replic up inconclusive (no result: Insulin prom inh)
C/C(=N\Nc1nc2ccccc2[nH]1)c1ccc(N2CCOCC2)cc1	Insulin prom inh 75
Cc1ccccc1C(=O)NNC(=O)CSc1nnc(C)n1-c1ccccc1	none (no result: Insulin prom up)
Cc1ccc(S(=O)(=O)CCNC(=O)Cc2ccc(Cl)cc2)cc1	none (no result: Insulin prom inh)
CCn1cc(Cl)c(C(=O)Nc2ccccc2C(N)=O)n1	none (no result: Insulin prom inh)
COc1ccc2[nH]c3c(c2c1)CCNC3C1CC=C(C)CC1 (stereo not given)	Autophagy mod active (no result: Insulin prom inh)
Cc1[nH]c2ccccc2c1/C=N/Nc1nc2ccccc2[nH]1	none (no result: Autophagy mod, Insulin prom inh)
COc1ccc2nc3sc(C(=O)NCc4cccs4)c(N)c3cc2c1	Autophagy mod active
COc1ccc2c(C)nc(Nc3nc(C)cc(=O)[nH]3)nc2c1	Autophagy mod active (no result: Insulin prom up, HSV replic up)
Cc1nn(C(=O)c2ccco2)c(C)c1Br	Insulin prom inh 66.7 (no result: Insulin prom up)
CN1CCN(c2ccc(-c3ccc4ccccc4n3)cc2)CC1	Autophagy mod active (no result: Insulin prom inh)
CC(C)N(C(=O)C[n+]1ccsc1N)c1ccccc1	none (no result: Insulin prom up, Insulin prom inh)
COc1cc(S(=O)(=O)Nc2ncccc2C)c(OC)cc1Cl	Furin inhibitor 28 (no result: Insulin prom up, Insulin prom inh)
c1csc(-c2cn3ccc4ccccc4c3n2)c1	Insulin prom inh 86
CC(C)=CCC/C(C)=C/CCC(C)NCCN1CCNCC1 (stereo not given)	Autophagy mod active (no result: Insulin prom inh)
CCN1CCN(CC(=O)Nc2c(C(=O)OC)[nH]c3cccc(Cl)c23)CC1	Insulin prom inh 79
O=C(Nc1ccccc1)c1cccc(Cn2cc(C(F)(F)F)ccc2=O)c1	none (no result: Insulin prom up, Autophagy mod, Insulin prom inh)
CCSc1nnc([C@H](Cc2ccccc2)NC(=O)OC(C)(C)C)o1	none
COc1cccc(C(=O)NCc2n[nH]c(=S)n2-c2cccc(C)c2)c1	none (no result: Insulin prom inh)
Cc1ccc(-c2cc(C(=O)Nc3cccnc3)c3ccccc3n2)o1	Dynein transport -4.4 (no result: Insulin prom inh)
O=C1CC(=C(c2ccccc2)c2ccccc2)C(=O)N1CCCN1CCN(c2cccc(Cl)c2)CC1	none (no result: Insulin prom up)
O=S(=O)(c1cnc(Cl)c(Cl)c1)N1CCc2ccccc21	Dynein transport -4.3 (no result: Autophagy mod, Insulin prom inh)
CCOc1cc(OCC)cc(C(=O)Nc2cccc(C(C)=O)c2)c1	none
N=c1c2c(-c3ccccc3)c(-c3ccccc3)n(Cc3ccccc3)c2ncn1CCCn1ccnc1	Autophagy mod active (no result: Insulin prom inh)
COc1cc(CN2CCN(Cc3ccc(C)cc3)C(CCO)C2)ccc1O (stereo not given)	Insulin prom inh 78.3 (no result: Insulin prom up)
CCn1c(=O)c([N+](=O)[O-])c(NCCN(C)C)c2ccccc21	none (no result: Insulin prom inh)
Cn1c(=O)c2c(nc(N3CCNCC3)n2Cc2cccc3ccccc23)n(C)c1=O	Autophagy mod active (no result: Insulin prom inh)
C/C(=N\N1CCN(C)CC1)c1ccc(OC(F)F)cc1	Autophagy mod active, Insulin prom inh 75.0

Screening results as filed in PubChem.
